Test results taken from ChEMBL document CHEMBL1687895, “Synthesis and anti-mycobacterial activity of novel amino alcohol derivatives” (Eur J Med Chem, 2011).
≈ marks a conversion by molar mass, not a printed value.

Key:
[1] = test system: Mycobacterium tuberculosis; experiment: Antibacterial activity against Mycobacterium tuberculosis H37Rv ATCC 27294 after 24 hrs by alamar blue assay; type: functional; conditions: H37Rv ATCC 27294, 24 h
In short: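 Microplate Alamar Blue assay on M. tuberculosis ATCC 27294 in Middlebrook 7H9 broth, with compounds serially diluted on the plate (final 0.01–20.0). Water in the outer wells limited evaporation. Sealed plates were incubated at 37 C for five days, then a fresh 1:1 Alamar Blue/10% Tween 80 mix was added for 24 h. MIC is the lowest concentration preventing the blue-to-pink change.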

[2] = Partition coefficient, log P of the compound; type: physicochemical; conditions: octanol/water
In short: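 Computed in silico from structure with an online molecular-property calculation server's logP method, not measured by experimental partitioning.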

| Compound | MIC [1] | logP [2] |
| --- | --- | --- |
| CC(C)(C)OC(=O)N[C@@H](Cc1ccccc1)[C@H](O)CNCc1ccc2c(c1)OCO2 | 241 µM (≈ 99.9 µg/mL) | 5.15 |
| N[C@@H](Cc1ccccc1)[C@H](O)CNCc1ccc2c(c1)OCO2 | 318 µM (≈ 100 µg/mL) | 1.41 |
| CC(C)(C)OC(=O)N[C@@H](Cc1ccccc1)[C@H](O)CN(Cc1ccc2c(c1)OCO2)S(=O)(=O)c1ccc(Br)cc1 | > 500 µM | 7.11 |
| COc1ccc(S(=O)(=O)N(Cc2ccc3c(c2)OCO3)C[C@@H](O)[C@H](Cc2ccccc2)NC(=O)OC(C)(C)C)cc1 | > 500 µM | 6.36 |
| Cc1ccc(S(=O)(=O)N(Cc2ccc3c(c2)OCO3)C[C@@H](O)[C@H](Cc2ccccc2)NC(=O)OC(C)(C)C)cc1 | > 500 µM | 6.75 |
| CC(C)(C)OC(=O)N[C@@H](Cc1ccccc1)[C@H](O)CN(Cc1ccc2c(c1)OCO2)S(=O)(=O)c1ccc(F)cc1 | > 500 µM | 5.38 |
| CC(C)(C)OC(=O)N[C@@H](Cc1ccccc1)[C@H](O)CN(Cc1ccc2c(c1)OCO2)S(=O)(=O)c1ccc([N+](=O)[O-])cc1 | > 500 µM | 6.26 |
| CC(C)(C)OC(=O)N[C@@H](Cc1ccccc1)[C@H](O)CN(Cc1ccc2c(c1)OCO2)S(=O)(=O)c1ccc(N)cc1 | > 500 µM | 6.47 |
| N[C@@H](Cc1ccccc1)[C@H](O)CN(Cc1ccc2c(c1)OCO2)S(=O)(=O)c1ccc(Br)cc1 | 23.5 µM (≈ 12.5 µg/mL) | 3.37 |
| COc1ccc(S(=O)(=O)N(Cc2ccc3c(c2)OCO3)C[C@@H](O)[C@@H](N)Cc2ccccc2)cc1 | 51.6 µM (≈ 25 µg/mL) | 2.62 |
| Cc1ccc(S(=O)(=O)N(Cc2ccc3c(c2)OCO3)C[C@@H](O)[C@@H](N)Cc2ccccc2)cc1 | 106 µM (≈ 49.7 µg/mL) | 3.01 |
| N[C@@H](Cc1ccccc1)[C@H](O)CN(Cc1ccc2c(c1)OCO2)S(=O)(=O)c1ccc(F)cc1 | 211 µM (≈ 99.7 µg/mL) | 1.64 |
| N[C@@H](Cc1ccccc1)[C@H](O)CN(Cc1ccc2c(c1)OCO2)S(=O)(=O)c1ccc([N+](=O)[O-])cc1 | > 500 µM | 2.52 |
| CC[C@@H](CO)NCCN[C@@H](CC)CO [ETHAMBUTOL] | 15.9 µM (≈ 3.25 µg/mL) | 0.35 |
